Measurements gathered from unrelated publications.
Protocols differ between the studies behind these lines.
FGFR1: Fibroblast growth factor receptor 1 (FGFR1, Homo sapiens, UniProt P11362)

SMILES	target	effect on	action	technique	tested at	quantity	result
C#Cc1n[nH]c2c(-c3cn([C@@H](C)c4ccccn4)c(=O)[nH]c3=O)cc(F)cc12	Fibroblast growth factor receptor 1 (FGFR1, Homo sapiens, UniProt P11362, V561M)	enzyme activity	inhibitor		0.1 µM	inhibition	-4.4%
Cc1nn(C)cc1-c1nc2c(N3CCN(Cc4ccc(Cl)cc4)CC3)c(Cl)cnc2[nH]1	FGFR1	binding		competition with immobilised ligand	1 µM	remaining binding	62%
C#Cc1n[nH]c2c(-c3cn([C@@H](C)c4ccccc4)c(=O)[nH]c3=O)cc(F)cc12	FGFR1	enzyme activity	inhibitor		0.1 µM	inhibition	2.9%
Cn1cncc1[C@](O)(COc1ccc(C#N)cc1-c1ccc(OC(F)(F)F)cc1)c1ccc(C#N)cc1	FGFR1	cell-free assay		competition with immobilised ligand	1 µM	remaining binding	62%
COc1ncccc1-c1cnn2ccc(N3CCN(C(=O)OC(C)C)CC3)nc12	FGFR1	binding		competition with immobilised ligand	1 µM	remaining binding	88%
COc1cc(Nc2ncc(F)c(Nc3ccc4c(n3)NC(=O)C(C)(C)O4)n2)cc(OC)c1OC	FGFR1	binding		competition with immobilised ligand	10 µM	inhibition	100%
COCc1c(-c2cc3cc(C)cc(OC)c3s2)c2c(N)ncnn2c1CN1CCNC(=O)C1	FGFR1	cell-free assay		competition with immobilised ligand	1 µM	inhibition	98%
Cn1cc(-c2cccc(N3CCc4c(sc5c4CC(C)(C)C5)C3=O)c2CO)cc(Nc2ccncn2)c1=O	FGFR1	enzyme activity	inhibitor		1 µM	inhibition	9%
O=c1[nH]c2ccccc2n1C1CCN(Cc2ccc(-c3[nH]c4cc5ncnc5cc4nc3-c3ccccc3)cc2)CC1	FGFR1	cell-free assay			0.5 µM	remaining signal	102%
N#CC1(c2ccccn2)CCN(Cc2cc(C(=O)O)c(=O)n3ccccc23)CC1	FGFR1	cell-free assay		competition with immobilised ligand	1 µM	remaining binding	98%
Cn1cc(-c2cc(F)cc(N3CCn4c(cc5c4CCCC5)C3=O)c2CO)cc(Nc2ccc(N3CCN(C4COC4)CC3)cn2)c1=O	FGFR1	enzyme activity	inhibitor		0.1 µM	inhibition	9%
CC(C)(C)c1cc(C=C(C#N)C#N)cc(Br)c1O	FGFR1	enzyme activity	inhibitor		0.5 µM	remaining activity	95.9%
Nc1ncc(-c2nc(N3CCOCC3)nc(N3CCOCC3)n2)c(C(F)F)n1	FGFR1	cell-free assay		competition with immobilised ligand	10 µM	remaining binding	94%
